Here are results for one compound from ChEMBL document CHEMBL1212911, “Identification of potent and selective amidobipyridyl inhibitors of protein kinase D” (J Med Chem, 2010).

The source made the active and inactive calls. No cut-off for these calls is given here.

Data set [1] in a line: Inhibition of PKC-mediated phosphorylation of Ser744/748.
Data set [2] has as its target Calcium/calmodulin-dependent protein kinase type II subunit beta (Homo sapiens) (UniProt Q13554). Briefly: Inhibition of human CaMK2beta. The note with it: concentration not given here. In a few lines: (§1)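 Selectivity screen run externally (Invitrogen SelectScreen). Percent inhibition measured at 1 μM compound, mean of 2 measurements.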
For data set [3], the target named is T1, Serine/threonine-protein kinase D1 (Homo sapiens, UniProt Q15139).
T1 sequence (Q15139 whole entry): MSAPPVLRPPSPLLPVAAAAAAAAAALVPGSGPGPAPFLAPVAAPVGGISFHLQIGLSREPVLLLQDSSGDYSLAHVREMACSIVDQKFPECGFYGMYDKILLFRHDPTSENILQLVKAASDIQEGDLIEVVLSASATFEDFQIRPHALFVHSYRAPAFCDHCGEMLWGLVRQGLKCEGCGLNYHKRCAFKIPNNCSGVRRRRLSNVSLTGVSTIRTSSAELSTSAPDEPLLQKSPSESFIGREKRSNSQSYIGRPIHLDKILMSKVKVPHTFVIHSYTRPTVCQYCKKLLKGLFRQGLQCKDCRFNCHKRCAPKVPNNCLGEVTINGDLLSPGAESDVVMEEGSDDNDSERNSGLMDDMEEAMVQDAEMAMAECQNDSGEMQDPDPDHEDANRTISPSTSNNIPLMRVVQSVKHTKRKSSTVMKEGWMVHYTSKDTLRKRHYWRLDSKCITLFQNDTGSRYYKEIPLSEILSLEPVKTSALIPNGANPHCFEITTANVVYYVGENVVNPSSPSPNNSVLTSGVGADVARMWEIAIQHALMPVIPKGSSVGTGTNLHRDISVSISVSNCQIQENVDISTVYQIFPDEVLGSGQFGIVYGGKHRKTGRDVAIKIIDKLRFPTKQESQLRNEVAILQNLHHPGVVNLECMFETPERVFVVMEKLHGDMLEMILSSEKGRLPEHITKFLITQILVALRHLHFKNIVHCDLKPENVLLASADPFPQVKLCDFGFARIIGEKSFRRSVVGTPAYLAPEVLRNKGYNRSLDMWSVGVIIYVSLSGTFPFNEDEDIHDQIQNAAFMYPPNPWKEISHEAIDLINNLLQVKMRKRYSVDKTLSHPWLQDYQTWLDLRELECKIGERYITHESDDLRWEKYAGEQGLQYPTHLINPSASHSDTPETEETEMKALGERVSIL
The experiment in a line: Inhibition of PKD1 assessed as inhibition of HDAC5 neuclear export. In a few lines:
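Neonatal rat ventricular myocytes infected with adenovirus encoding GFP-HDAC5 and plated on gelatin-coated wells. Cells exposed to compound and stimulated with PGF2α for 2 h, then fixed. Cytoplasmic versus nuclear GFP intensity quantified by high-content imaging.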

Data set [4] concerns the target T2, Protein kinase C epsilon type (Homo sapiens) (UniProt Q02156).
T2 sequence (whole entry): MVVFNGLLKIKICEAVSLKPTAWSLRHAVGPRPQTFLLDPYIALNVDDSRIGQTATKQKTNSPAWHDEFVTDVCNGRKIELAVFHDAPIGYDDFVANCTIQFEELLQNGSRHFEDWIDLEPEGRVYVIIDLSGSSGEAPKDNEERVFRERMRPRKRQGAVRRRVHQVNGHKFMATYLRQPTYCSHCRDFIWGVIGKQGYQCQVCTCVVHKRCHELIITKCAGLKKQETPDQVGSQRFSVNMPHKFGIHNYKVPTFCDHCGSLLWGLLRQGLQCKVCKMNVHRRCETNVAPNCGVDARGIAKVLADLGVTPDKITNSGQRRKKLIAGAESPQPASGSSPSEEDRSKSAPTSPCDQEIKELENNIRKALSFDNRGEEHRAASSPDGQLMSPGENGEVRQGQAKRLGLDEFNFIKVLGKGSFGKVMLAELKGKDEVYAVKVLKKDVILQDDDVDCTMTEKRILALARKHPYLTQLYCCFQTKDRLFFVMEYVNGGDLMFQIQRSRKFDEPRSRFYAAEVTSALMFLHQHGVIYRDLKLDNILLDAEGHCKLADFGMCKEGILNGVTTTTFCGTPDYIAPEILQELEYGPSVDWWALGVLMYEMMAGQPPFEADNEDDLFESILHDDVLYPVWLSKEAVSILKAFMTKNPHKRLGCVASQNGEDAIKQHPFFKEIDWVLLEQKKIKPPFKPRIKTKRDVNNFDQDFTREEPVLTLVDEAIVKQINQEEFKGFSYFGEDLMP
Briefly: Inhibition of PKCepsilon. The note with it: concentration not given here.

The nature of data set [5]: Volume of distribution at steady state in Sprague-Dawley rat at 2 mg/kg, iv and 5 mg/kg, po. In kind it is ADME, organism-based. To be noted: in vivo, read-out: Vdss. In a few lines: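 Rats dosed iv 2 mg/kg (n = 2) or po 5 mg/kg (n = 3) in 10% NMP, 10% Cremophor, 80% pH 4.63 buffer. PK parameters derived from iv dosing, reported as mean ± SD.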
In data set [6] the target is T3, Calcium/calmodulin-dependent protein kinase type IV (Homo sapiens) (UniProt Q16566).
T3 sequence (whole entry): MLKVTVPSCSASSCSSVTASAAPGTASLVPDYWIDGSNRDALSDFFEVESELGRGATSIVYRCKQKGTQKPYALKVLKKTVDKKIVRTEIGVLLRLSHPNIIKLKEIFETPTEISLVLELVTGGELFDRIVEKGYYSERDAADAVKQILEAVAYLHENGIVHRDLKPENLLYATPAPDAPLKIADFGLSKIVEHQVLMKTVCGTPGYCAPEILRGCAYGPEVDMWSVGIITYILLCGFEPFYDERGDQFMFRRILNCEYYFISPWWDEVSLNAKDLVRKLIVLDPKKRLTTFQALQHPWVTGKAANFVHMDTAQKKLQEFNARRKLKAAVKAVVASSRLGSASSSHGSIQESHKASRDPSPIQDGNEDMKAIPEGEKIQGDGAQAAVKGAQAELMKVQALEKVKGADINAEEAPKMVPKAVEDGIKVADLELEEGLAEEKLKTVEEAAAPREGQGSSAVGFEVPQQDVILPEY
Briefly: Inhibition of human CaMK4. The note with it: concentration not given here. In a few lines:
as §1

A short description of data set [7]: AUC (0 to 8 hrs) in Dahl salt-sensitive rat at 50 mg/kg, sc. In kind it is ADME, organism-based. Set-up: time < 8 hr, dose 50 mg/kg, route subcutaneous. The note with it: plasma. In a few lines: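 Dahl salt-sensitive rats given 50 mg/kg sc in 10% 1 N HCl, 90% Captisol in pH buffer (10%). Plasma exposure followed over time to give AUC.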
In data set [8] the target is T1, Serine/threonine-protein kinase D1. The experiment in a line: Inhibition of PKD1 by TR-FRET assay. In outline: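 Full-length wild-type PKD1 expressed and purified from Sf9 cells, 0.2 μg/mL, in 35 mM Tris-HCl pH 7.5, 5 mM MgCl2, 0.02% Tween-20, 20 μM ATP, 1 mM DTT. Reaction started with 2 μM biotinylated syntide-2 and run 50 min at room temperature. Stopped with EDTA plus europium anti-rabbit IgG, anti-phospho-syntide-2 antibody and streptavidin-APC. LANCE TR-FRET 665/615 ratio read after 1 h. 11-point curves in triplicate gave IC50.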
Background: TR-FRET usually uses a lanthanide donor and a delayed reading to cut background.

The target of data set [9] is Beta-1 adrenergic receptor (Homo sapiens, UniProt P08588). Briefly: Inhibition of beta-1 adrenoceptor.
Beta-1 adrenergic receptor, sequence (P08588 whole entry): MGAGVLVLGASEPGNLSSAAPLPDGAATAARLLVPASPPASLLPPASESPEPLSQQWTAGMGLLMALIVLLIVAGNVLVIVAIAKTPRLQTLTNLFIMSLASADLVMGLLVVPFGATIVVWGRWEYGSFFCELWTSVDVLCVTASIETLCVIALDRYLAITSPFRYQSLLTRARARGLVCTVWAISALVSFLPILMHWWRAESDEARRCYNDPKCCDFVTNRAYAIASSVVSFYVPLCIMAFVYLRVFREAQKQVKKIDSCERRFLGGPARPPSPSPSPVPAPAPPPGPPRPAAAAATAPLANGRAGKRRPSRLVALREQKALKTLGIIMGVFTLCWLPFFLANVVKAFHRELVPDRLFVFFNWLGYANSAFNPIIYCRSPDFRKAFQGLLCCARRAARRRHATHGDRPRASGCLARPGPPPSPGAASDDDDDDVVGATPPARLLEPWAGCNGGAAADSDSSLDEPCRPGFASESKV
Data set [10] has as its target Serine/threonine-protein kinase MARK2 (Homo sapiens) (UniProt Q7KZI7). The experiment in a line: Inhibition of human MARK2. To be noted: concentration not given here. In outline: as §1

Calcium/calmodulin-dependent protein kinase type II subunit beta (Homo sapiens), sequence (Q13554 whole entry): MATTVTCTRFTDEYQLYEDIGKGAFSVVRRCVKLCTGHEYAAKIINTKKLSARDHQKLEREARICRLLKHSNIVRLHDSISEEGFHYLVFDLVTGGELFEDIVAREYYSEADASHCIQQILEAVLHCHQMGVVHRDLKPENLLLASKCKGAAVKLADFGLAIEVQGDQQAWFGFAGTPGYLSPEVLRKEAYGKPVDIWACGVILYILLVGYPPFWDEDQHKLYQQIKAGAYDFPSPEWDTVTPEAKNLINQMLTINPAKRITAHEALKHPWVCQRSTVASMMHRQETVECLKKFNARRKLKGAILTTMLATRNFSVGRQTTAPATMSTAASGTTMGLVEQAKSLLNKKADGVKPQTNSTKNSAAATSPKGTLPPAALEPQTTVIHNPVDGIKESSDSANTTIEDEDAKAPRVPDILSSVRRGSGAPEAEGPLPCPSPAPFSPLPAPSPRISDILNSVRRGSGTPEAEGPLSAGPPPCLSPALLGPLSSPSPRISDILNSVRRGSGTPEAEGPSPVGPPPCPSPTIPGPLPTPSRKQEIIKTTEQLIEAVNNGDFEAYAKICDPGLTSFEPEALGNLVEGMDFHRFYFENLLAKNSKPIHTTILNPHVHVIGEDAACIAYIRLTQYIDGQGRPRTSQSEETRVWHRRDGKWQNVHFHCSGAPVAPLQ
Serine/threonine-protein kinase MARK2 (Homo sapiens), sequence (Q7KZI7 whole entry): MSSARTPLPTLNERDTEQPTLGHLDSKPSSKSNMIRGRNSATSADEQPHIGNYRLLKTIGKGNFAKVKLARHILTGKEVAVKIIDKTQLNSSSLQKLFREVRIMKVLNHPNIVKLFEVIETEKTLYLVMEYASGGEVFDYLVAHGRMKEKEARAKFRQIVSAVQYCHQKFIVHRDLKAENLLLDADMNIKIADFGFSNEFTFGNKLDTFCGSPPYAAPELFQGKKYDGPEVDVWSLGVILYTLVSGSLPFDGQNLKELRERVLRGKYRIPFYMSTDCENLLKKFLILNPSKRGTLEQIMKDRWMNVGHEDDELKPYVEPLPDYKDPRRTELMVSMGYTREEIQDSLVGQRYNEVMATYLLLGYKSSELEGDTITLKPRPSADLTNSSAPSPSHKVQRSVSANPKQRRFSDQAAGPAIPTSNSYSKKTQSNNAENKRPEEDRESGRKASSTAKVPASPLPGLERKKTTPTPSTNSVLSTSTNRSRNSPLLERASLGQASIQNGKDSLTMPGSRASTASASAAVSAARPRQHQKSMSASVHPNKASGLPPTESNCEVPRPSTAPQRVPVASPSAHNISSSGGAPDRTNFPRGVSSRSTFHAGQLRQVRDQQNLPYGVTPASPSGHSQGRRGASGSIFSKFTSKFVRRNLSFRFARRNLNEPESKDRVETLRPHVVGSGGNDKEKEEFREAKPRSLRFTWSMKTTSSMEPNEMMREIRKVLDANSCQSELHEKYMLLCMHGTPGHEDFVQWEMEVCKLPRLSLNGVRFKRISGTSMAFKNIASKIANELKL

`NC(=O)c1cc(-c2ccnc(NC3CCCCC3)c2)nc(N2CCNCC2)c1`: in [1], the inhibition entry was “inactive”. The inhibition in [2] was 3%; in [4], -3%; in data set [6], 1%; in [10] it was 27%. Moreover, the EC50 in data set [3] was 77 nM. Further, the Vd in data set [5] amounted to 22 L/kg. Besides, the exposure AUC(0-t) at 8 h in [7] turned out to be 25.8 µM·h. Moreover, the half-maximal inhibitory concentration (IC50) was found to be 1 nM in [8] and 8300 nM in [9].

Broadly, the inhibition is the change of the read-out against control, counted positive when it falls. As usually defined, the EC50 is the midpoint of the concentration-response curve. As a reminder, the AUC(0-t) is exposure summed from dosing to a finite time, without extrapolation to infinity. Broadly, the IC50 is the concentration that inhibits the measured activity by half. A lower IC50 goes with inhibition by little substance.
